According to ChEMBL document CHEMBL1287688 (Bioorg Med Chem, 2010):

What was measured:
[1] = target: T1, Glutamate NMDA receptor; GRIN1/GRIN2B (Homo sapiens, UniProt Q05586+Q13224); test: Displacement of [3H]ifenprodil from human recombinant NR1-1a/NR2B receptor expressed in mouse L(tk-) cells after 120 mins by scintillation counting; format: cell-based
[2] = target: Sigma non-opioid intracellular receptor 1 (Cavia porcellus, UniProt Q60492); test: Displacement of [3H](+)-pentazocine from sigma1 receptor guinea pig brain after 180 mins scintillation counting
[3] = Displacement of [3H]di-o-tolylguanidine from sigma2 receptor rat liver membranes after 180 mins scintillation counting; format: cell membranes, Membrane
[4] = Selectivity ratio of Ki for guinea pig sigma1 receptor to Ki for human recombinant NR1a/NR2B receptor
[5] = target: T1, Glutamate NMDA receptor; GRIN1/GRIN2B; test: Antagonist activity at human recombinant NR1-1a/NR2B receptor expressed in mouse L(tk-) cells assessed as inhibition of (S)-glutamate/glycine-stimulated excitotoxicity treated 30 mins before (S)-glutamate/glycine challenge measured after 4 hrs by LDH release assay; format: functional, cell-based
Method in brief: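 L13-E6 mouse L(tk-) cells stably expressing NR1-1a/NR2B; compounds (1 nM-10 µM, in DMSO) preincubated 30 min, then (S)-glutamate plus glycine (10 µM each) added, 4 h further incubation. LDH in supernatant measured; 0% = no agonist with 100 µM ketamine, 100% = glutamate/glycine without ketamine. At least three experiments, six replicates per concentration; IC50 calculated from curves.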

[6] = target: T2, Amine oxidase [flavin-containing] A (Homo sapiens, UniProt P21397); test: Displacement of radiolabeled kynuramine from MAO-A at 1 to 3 uM
T2 sequence (P21397 whole entry): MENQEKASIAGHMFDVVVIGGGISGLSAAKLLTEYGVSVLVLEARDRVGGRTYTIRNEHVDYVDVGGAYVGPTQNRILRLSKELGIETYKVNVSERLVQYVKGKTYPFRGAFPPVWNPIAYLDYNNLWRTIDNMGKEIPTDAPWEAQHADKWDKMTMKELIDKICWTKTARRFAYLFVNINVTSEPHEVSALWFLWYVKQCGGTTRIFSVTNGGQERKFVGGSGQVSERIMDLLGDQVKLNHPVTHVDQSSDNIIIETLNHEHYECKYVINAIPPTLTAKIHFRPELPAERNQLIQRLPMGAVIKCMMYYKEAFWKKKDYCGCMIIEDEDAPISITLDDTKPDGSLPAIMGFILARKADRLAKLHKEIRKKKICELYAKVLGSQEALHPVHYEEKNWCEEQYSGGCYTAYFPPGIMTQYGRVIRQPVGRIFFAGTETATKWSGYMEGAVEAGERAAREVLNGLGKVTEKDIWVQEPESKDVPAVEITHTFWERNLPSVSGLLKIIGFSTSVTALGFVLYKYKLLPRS
Method in brief: (§1)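 Broad radioligand competition screen against more than 100 receptors, transporters and enzymes, with test concentrations of 1-3 µM. Targets and radioligands are listed only in supplementary data. hERG IC50 was estimated.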

[7] = target: T3, Amine oxidase [flavin-containing] B (Homo sapiens, UniProt P27338); test: Displacement of radiolabeled kynuramine from MAO-B at 1 to 3 uM; method in brief: as §1
T3 sequence (P27338 whole entry): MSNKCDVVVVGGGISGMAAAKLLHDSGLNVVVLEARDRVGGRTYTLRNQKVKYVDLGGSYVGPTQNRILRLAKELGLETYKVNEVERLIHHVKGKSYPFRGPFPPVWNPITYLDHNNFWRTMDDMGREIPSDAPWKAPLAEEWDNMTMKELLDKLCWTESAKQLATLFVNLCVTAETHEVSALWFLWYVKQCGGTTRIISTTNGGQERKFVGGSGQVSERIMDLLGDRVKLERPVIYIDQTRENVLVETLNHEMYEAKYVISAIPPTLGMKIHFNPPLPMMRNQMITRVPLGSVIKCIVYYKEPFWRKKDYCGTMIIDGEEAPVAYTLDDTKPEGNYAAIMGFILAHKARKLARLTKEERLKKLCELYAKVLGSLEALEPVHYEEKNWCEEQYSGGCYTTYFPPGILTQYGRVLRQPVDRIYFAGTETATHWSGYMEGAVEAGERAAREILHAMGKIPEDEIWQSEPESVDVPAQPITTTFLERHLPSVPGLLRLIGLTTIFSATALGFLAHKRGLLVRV

[8] = target: T4, UDP-glucuronosyltransferase 1A1 (Homo sapiens, UniProt P22309); test: Displacement of radiolabeled scopoletin from UGT1A1 at 1 to 3 uM; method in brief: as §1
T4 sequence (P22309 whole entry): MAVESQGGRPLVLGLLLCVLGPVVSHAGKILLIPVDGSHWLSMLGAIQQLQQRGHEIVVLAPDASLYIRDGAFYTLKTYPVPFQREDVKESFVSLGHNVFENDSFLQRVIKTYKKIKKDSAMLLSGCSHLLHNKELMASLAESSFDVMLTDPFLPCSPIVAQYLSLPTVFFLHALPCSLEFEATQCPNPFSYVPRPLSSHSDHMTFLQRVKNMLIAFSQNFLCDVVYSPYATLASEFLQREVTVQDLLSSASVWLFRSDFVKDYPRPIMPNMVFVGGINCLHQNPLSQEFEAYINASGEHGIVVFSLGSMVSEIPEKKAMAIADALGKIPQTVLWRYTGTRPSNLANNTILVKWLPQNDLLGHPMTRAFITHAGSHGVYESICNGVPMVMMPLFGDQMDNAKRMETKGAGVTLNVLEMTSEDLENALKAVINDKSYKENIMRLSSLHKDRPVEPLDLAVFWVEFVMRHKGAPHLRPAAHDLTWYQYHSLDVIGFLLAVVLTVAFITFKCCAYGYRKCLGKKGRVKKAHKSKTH

[9] = Half life in mouse liver microsomes; format: ADME, Microsome
Method in brief: (§2)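 Test article incubated with liver microsomes prepared from mouse, rat and human; half-life determined.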

[10] = Half life in rat liver microsomes; format: ADME, Microsome; method in brief: as §2
[11] = Half life in human liver microsomes; format: ADME, Microsome; method in brief: as §2
Mus musculus [12] = test: Toxicity in mouse assessed as unusual reactions at 1 to 100 mg/kg, ip after 24 hrs; format: organism-based; design: dose 1-100 mg/kg, route intraperitoneal; conditions: in vivo
Method in brief: (§3)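 Mice (Irwin test) received increasing intraperitoneal doses of 1-100 mg/kg body weight. Behaviour was then observed for 24 h.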

Mus musculus [13] = test: Toxicity in mouse assessed as diarrhea at 100 mg/kg, ip after 30 mins; format: organism-based; design: dose 100 mg/kg, route intraperitoneal; conditions: in vivo, 0.5 h; method in brief: as §3

Chain of Sigma non-opioid intracellular receptor 1 (Q60492 whole entry): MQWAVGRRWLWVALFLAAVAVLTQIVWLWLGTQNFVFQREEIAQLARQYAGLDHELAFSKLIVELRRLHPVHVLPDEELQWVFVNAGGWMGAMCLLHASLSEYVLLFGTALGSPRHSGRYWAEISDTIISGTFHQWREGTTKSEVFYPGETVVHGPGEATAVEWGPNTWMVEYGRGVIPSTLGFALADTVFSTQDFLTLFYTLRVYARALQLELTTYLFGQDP
T1 sequence (Q13224 whole entry, other chains not shown): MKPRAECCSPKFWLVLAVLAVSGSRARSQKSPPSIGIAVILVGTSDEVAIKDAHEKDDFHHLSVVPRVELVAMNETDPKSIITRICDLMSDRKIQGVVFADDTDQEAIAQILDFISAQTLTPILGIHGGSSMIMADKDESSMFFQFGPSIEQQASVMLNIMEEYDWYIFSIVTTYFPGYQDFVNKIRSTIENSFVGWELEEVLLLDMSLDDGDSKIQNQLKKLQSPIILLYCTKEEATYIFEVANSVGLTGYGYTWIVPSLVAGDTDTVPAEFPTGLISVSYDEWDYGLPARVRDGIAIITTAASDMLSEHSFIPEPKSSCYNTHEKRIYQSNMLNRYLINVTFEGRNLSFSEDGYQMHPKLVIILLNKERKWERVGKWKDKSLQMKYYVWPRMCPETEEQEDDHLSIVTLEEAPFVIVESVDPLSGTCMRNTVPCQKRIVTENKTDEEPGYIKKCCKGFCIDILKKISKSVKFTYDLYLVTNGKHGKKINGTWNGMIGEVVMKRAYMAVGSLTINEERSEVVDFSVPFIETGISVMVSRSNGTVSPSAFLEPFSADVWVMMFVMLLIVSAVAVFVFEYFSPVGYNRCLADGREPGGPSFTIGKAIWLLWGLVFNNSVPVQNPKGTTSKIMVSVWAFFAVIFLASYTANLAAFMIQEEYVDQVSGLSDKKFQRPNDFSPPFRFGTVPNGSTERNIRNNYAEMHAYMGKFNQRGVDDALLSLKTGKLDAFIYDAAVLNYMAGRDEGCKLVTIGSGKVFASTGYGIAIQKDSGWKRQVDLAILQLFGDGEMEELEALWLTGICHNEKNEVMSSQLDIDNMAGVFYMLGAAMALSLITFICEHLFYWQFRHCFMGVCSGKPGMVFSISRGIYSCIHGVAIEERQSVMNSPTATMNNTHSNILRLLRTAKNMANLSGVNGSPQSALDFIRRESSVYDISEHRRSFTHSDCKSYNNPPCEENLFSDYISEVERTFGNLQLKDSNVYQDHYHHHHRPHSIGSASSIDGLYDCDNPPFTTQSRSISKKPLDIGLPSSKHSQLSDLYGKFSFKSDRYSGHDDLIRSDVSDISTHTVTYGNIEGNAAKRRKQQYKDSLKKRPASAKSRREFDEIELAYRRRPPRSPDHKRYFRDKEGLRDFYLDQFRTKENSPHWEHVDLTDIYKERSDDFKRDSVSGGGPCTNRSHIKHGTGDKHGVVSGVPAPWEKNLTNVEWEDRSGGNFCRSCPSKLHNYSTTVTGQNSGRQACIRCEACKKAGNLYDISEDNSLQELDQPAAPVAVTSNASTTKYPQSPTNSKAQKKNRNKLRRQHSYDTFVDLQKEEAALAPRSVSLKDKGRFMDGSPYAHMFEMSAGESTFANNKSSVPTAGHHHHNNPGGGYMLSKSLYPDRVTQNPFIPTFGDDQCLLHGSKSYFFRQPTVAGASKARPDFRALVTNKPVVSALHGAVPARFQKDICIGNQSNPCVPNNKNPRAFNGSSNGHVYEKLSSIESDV

Row | Ki [1] [nM] | Ki [2] [nM] | Ki [3] [nM] | Structure (SMILES) | other results
1 | 139 | 10 | 311 | OC1CN([C@H]2CC[C@@H](c3ccccc3)CC2)CCc2cc(OCc3ccccc3)ccc21 (some centres not stated) | Ratio Ki [4]: 14
2 | 388 | 386 | > 1000 | OC1CN([C@H]2CC[C@H](c3ccccc3)CC2)CCc2cc(OCc3ccccc3)ccc21 (some centres not stated) | –
3 | 1310 | 604 | 6430 | OC1CN(Cc2ccc(N3CCCCC3)cc2)CCc2cc(OCc3ccccc3)ccc21 (racemic) | –
4 | 644 | > 1000 | > 1000 | CC(C)(C)c1ccc(C(=O)CCCN2CCc3cc(OCc4ccccc4)ccc3C(O)C2)cc1 (racemic) | –
5 | 151 | 293 | 1050 | O=C(CCCN1CCc2cc(OCc3ccccc3)ccc2C(O)C1)c1ccc(F)cc1 (racemic) | –
6 | 20 | 170 | 5.9 | Oc1ccc2c(c1)CCN(CCCOc1ccccc1)CC2O (racemic) | –
7 | > 1000 | – | 1580 | CN(Cc1ccccc1)C(=O)CN1CCc2cc(O)ccc2C(O)C1 (racemic) | –
8 | > 1000 | > 1000 | 658 | Oc1ccc2c(c1)CCN(C1CCC3(CC1)OCCO3)CC2O (racemic) | –
9 | 204 | > 1000 | 98 | O=C(c1ccccc1)N1CCC(N2CCc3cc(O)ccc3C(O)C2)CC1 (racemic) | –
10 | 3.3 | 123 | 8.6 | Oc1ccc2c(c1)CCN([C@H]1CC[C@@H](c3ccccc3)CC1)CC2O (mixture of isomers) | IC50 [5]: 12100 nM
11 | 9 | 200 | 8.9 | Oc1ccc2c(c1)CCN([C@H]1CC[C@H](c3ccccc3)CC1)CC2O (mixture of isomers) | –
12 | 36 | 1050 | 33 | O=C(CCCN1CCc2cc(O)ccc2C(O)C1)c1ccc(F)cc1 (racemic) | –
13 | 187 | – | 1050 | OC1CN(CCCCc2ccccc2)CCc2cc(OCc3ccccc3)ccc21 (racemic) | –
14 | 93 | 193 | 945 | OC1CN(CCCOc2ccccc2)CCc2cc(OCc3ccccc3)ccc21 (racemic) | –
15 | 41 | – | 653 | OC1CN(CCCSc2ccccc2)CCc2cc(OCc3ccccc3)ccc21 (racemic) | –
16 | 37 | – | 3040 | O=S(=O)(CCCN1CCc2cc(OCc3ccccc3)ccc2C(O)C1)c1ccccc1 (racemic) | –
17 | 661 | > 1000 | > 1000 | COc1ccc(C2(CCCN3CCc4cc(OCc5ccccc5)ccc4C(O)C3)OCC(C)(C)CO2)cc1 (racemic) | –
18 | 1420 | > 1000 | > 1000 | CC1(C)COC(CCCN2CCc3cc(OCc4ccccc4)ccc3C(O)C2)(c2ccc(F)cc2)OC1 (racemic) | –
19 | 1210 | > 1000 | > 1000 | OC1CN(Cc2cccc(-c3ccccc3)c2)CCc2cc(OCc3ccccc3)ccc21 (racemic) | –
20 | 377 | > 1000 | 2960 | CN(Cc1ccccc1)C(=O)CN1CCc2cc(OCc3ccccc3)ccc2C(O)C1 (racemic) | –
21 | 1120 | – | 753 | OC1CN(C2CCC3(CC2)OCCO3)CCc2cc(OCc3ccccc3)ccc21 (racemic) | –
22 | 1000 | 186 | > 1000 | OC1CN(C2COC(c3ccccc3)OC2)CCc2cc(OCc3ccccc3)ccc21 (racemic) | –
24 | – | – | – | CC(C(O)c1ccc(O)cc1)N1CCC(Cc2ccccc2)CC1 (configuration not stated) [IFENPRODIL] | half-life [9]: < 5 min; half-life [10]: < 1 min; half-life [11]: 5 min

Row | Structure (SMILES) | Ki [1] [nM] | Ki [2] [nM] | Ki [3] [nM] | other results
25 | COc1ccc2c(c1)CCN(CCCCc1ccccc1)CC2O (configuration not stated) | 5.4 | – | 554 | IC50 [5]: 360 nM
26 | COc1ccc(C(=O)CCCN2CCc3cc(OCc4ccccc4)ccc3C(O)C2)cc1 (racemic) | > 1000 | > 1000 | 4500 | –
27 | Oc1ccc2c(c1)CCN(CCCCc1ccccc1)CC2O (racemic) | 14 | – | 18000 | Activity [6]: Not Active; Activity [7]: Not Active; Activity [8]: Not Active; IC50 [5]: 18.4 nM; half-life [9]: 28 min; half-life [10]: < 3 min; half-life [11]: 21 min; Activity (Mus musculus [12]): Non-toxic; Activity (Mus musculus [13]): Toxic
28 | O=S(=O)(CCCN1CCc2cc(O)ccc2C(O)C1)c1ccccc1 (racemic) | > 1000 | > 1000 | 653 | –
29 | Oc1ccc2c(c1)CCN([C@H]1CO[C@H](c3ccccc3)OC1)CC2O (mixture of isomers) | > 1000 | > 1000 | > 1000 | –
30 | CC1(C)COC(CCCN2CCc3cc(OCc4ccccc4)ccc3C(O)C2)(c2ccc(C(C)(C)C)cc2)OC1 (racemic) | > 1000 | > 1000 | 900 | –
31 | O=C(c1ccccc1)N1CCC(N2CCc3cc(OCc4ccccc4)ccc3C(O)C2)CC1 (racemic) | > 1000 | > 1000 | > 1000 | –
32 | OC(CN1CCC(Cc2ccc(F)cc2)CC1)c1ccc(Cl)cc1 (configuration not stated) [ELIPRODIL] | 13 | – | – | –
